# Source: PubChem BioAssay
# Compounds with a hit are over-represented: about 4.3% of the library has one in this group of screens.
# OX1R antag-1 – OX1R (human) antagonism; O43613; OX1R-expressing cells, FRET antagonist read-out; inhibition, % at 6.6 µM; actives 1.8% (n = 330,000); AID 485270; in the data active means inhibition mostly above about 38%, no sharp cut-off; inactive means mostly below about 40%;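 further: 0% = agonist challenge alone and 100% = reference antagonist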
# TAAR1 agonist – agonists of human TAAR1; activation, % at 3 µM; Q96RJ0; actives 0.99% (n = 360,000); CHO RD-HGA16 TAAR1, Fluo-8 calcium fluorescence; vehicle wells 0%, saturating PEA agonist 100%; AID 624467;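 active means activation above the mean activation of all test compounds in the run plus 3 SD, cut at about 38% in these data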
# Target sequence (Q96RJ0 whole entry, looked up): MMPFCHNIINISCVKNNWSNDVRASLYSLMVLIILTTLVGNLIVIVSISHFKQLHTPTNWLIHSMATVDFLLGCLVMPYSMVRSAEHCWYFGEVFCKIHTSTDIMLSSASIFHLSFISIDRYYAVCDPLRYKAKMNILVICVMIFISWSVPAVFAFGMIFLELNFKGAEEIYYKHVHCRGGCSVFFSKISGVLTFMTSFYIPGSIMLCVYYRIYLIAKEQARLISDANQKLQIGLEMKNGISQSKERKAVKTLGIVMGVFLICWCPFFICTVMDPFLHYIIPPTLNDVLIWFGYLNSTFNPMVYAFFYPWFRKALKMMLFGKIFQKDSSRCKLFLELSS
#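 Signal – calcium-sensitive Fluo-8 signal, excitation 470-495, emission 515-575 nm · System – RD-HGA16 (CHO) cells co-expressing Gα16 and hTAAR1 · Incubation – 17-24 h seeding, 75 min 37 °C dye, 30 min RT · Compound dosing – 3 µM single concentration · Repeats – no replicates (n 1)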
# CHO parental Ca – counter-screen: ATP calcium response change in parental CHO cells; parental CHO-K1, ATP-induced calcium, Fluo-8 fluorescence; inhibition, % at 5.6 µM; actives 0.63% (n = 330,000);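 active means inhibition above that plate's mean sample inhibition plus 3 SD, cut at about 26% in these data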;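 further: 0% = ATP-challenged DMSO wells and 100% = DMSO wells without ATP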
#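 material = parental CHO cells | also added = ATP as calcium-mobilizing challenge | dosing = single point at 5.6 µM | detection = intracellular calcium via Fluo-8 no-wash fluorescent dye | read-out = % inhibition | benchmarks = low control ATP plus DMSO, high control DMSO only | repeats = one well per compound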
# GalR3 antag – antagonists of human GalR3; HEK293 GalR3-CNG cAMP membrane potential fluorescence; galR3 body fused to GalR1 C-terminus; inhibition, % at 3 µM; actives 0.44% (n = 360,000);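 active means inhibition above the screen-wide average plus 3 SD, cut at about 13% in these data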;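 further: forskolin and galanin both at EC90 stimulate the cells; cAMP rise reported by CNG channel membrane potential dye signal; 0% = forskolin plus galanin with DMSO and 100% = forskolin alone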
# Target sequence (O60755 1-299 limits assumed): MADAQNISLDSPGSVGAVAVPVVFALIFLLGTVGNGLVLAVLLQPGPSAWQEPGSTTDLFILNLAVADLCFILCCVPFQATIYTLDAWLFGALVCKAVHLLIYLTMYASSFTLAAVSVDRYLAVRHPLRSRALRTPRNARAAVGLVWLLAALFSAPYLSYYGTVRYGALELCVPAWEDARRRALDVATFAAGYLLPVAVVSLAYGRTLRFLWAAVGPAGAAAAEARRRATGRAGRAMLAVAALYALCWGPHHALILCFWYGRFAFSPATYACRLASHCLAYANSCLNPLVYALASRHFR
# OX1R antag-2 – human HCRTR1 antagonism; CHO/OX1R cells, Fluo-8 calcium fluorescence, orexin A; inhibition, % at 5 µM; actives 0.43% (n = 330,000); AID 434989;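 active means inhibition above its plate's threshold, mean inhibition of all tested compounds on the plate plus 3 SD, cut at about 37% in these data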;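 further: 0% = orexin A challenge wells and 100% = SB-334867-A antagonist wells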
# TAAR1 antag – antagonists of human TAAR1 | Q96RJ0 | CHO RD-HGA16 TAAR1, Fluo-8 calcium fluorescence, antagonist | actives 1.5% (n = 360,000) | inhibition, % at 3 µM;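 active means inhibition above a per-plate cutoff, the mean inhibition of test compounds on that plate plus 3 SD, cut at about 49% in these data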;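 further: 0% = DMSO plus EC80 beta-PEA response and 100% = DMSO alone without agonist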
#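 Material: RD-HGA16 CHO cells with stable hTAAR1 and Gα16; Dosing: single nominal final test compound concentration of 3 µM; Schedule: seeding 17-24 h prior, 75-min 37 °C, 30-min RT dye loading; Detection: kinetic Fluo-8 calcium fluorescence measurement; Measure: % inhibition from peak post-agonist over basal fluorescence ratio; Benchmarks: vehicle and agonist controls.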
# TAAR1 nonsel count – nonselective antagonist in TAAR1 antagonist counter-screen. shares compounds with TAAR1 antag. counterscreen cell line, calcium fluorescence, antagonist mode. inhibition, % at 3 µM. actives 77% (n = 2,400); in the data active means inhibition above about 22%;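 further: CHO-Ga16 host cells stimulated with ATP at an EC80 level; 0% = agonist EC80 plus vehicle and 100% = vehicle without agonist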
# TAAR1 antag conf – confirmation of human TAAR1 antagonists; shares compounds with TAAR1 antag; actives 40% (n = 2,400); TAAR1-expressing cells, fluorescence antagonist read-out; inhibition, % at 3 µM; AID 651785; in the data active means inhibition above about 49%;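 further: CHO-Ga16 host cells challenged with agonist PEA near its EC80; 0% = agonist at EC80 plus vehicle and 100% = vehicle with no agonist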
# Ga16 ag counter – nonselective Ga16 agonism, counter-screen | shares compounds with TAAR1 antag | Ga16-expressing cells, calcium fluorescence, agonist counterscreen | activation, % at 3 µM | actives 18% (n = 2,400); in the data active means activation above about 12%;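 further: 0% = vehicle wells and 100% = saturating stimulus response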
# TAAR1 ag count – activates human TAAR1 in antagonist counter-screen. shares compounds with TAAR1 antag. hTAAR1 cell line, fluorescence activation, agonist mode. activation, % at 3 µM. actives 2% (n = 2,400). AID 651955; in the data active means activation above about 37%;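 further: CHO cells stably expressing TAAR1 with calcium dye readout; 0% = DMSO vehicle and 100% = full agonist response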
# Active calls of the source: *; / = no result shown.
SMILES,OX1R antag-1,TAAR1 agonist,CHO parental Ca,GalR3 antag,OX1R antag-2,TAAR1 antag,TAAR1 nonsel count,TAAR1 antag conf,Ga16 ag counter,TAAR1 ag count
Cc1ccc(C)c(N2CCN(C(=O)C34CC5CC(C3)CC(n3nnc(C)n3)(C5)C4)CC2)c1,-2,7,-25,1,-31,59*,35*,43,7,5
COc1cccc2[nH]c(C(=O)NC(C)c3ccccc3)cc12 (configuration not stated),-11,7,-10,-4,-19,-6,/,/,/,/
COc1cc2cnc(-c3ccccc3)c(-c3cccc(C(F)(F)F)c3)c2cc1OC,11,9,-32,-3,-19,51*,15,19,2,2
CCN(CC)S(=O)(=O)c1ccc(S(=O)(=O)N(CC(=O)Nc2ccccc2)Cc2ccco2)cc1,6,17,-10,-4,9,62*,31*,53*,9,9
CC(C)(C)OC(=O)C[C@H]1C/C=C\C[C@H](CC(=O)N(CCO)Cc2ccccc2)C(=O)N[C@@H](c2ccccc2)COC1=O,12,21,-18,0,-12,56*,30*,44,9,5
COc1ccc(CNC(=O)C(c2cccs2)N(Cc2ccco2)C(=O)Cc2cccs2)cc1 (configuration not stated),42,18,-4,-5,12,67*,30*,47,9,8
C/C(=N\NC(=O)C1(C)CC1(Br)Br)c1cccc(NC(=O)c2ccc(C)o2)c1 (configuration not stated),35,13,-26,-4,-23,85*,26*,73*,11,39*
CCOC(=O)N1CCN(C(=O)CSc2nc3c([nH]c4ccccc43)c(=O)n2CCOC)CC1,19,11,-29,-3,-33,55*,28*,43,5,3
O=C(C[n+]1ccc(C(=O)c2ccccc2)cc1)Nc1ccc(C(F)(F)F)cc1,42,0,-4,4,-19,4,/,/,/,/
COc1cccc(C(=O)Nc2cccc(NC(=O)c3ccccc3Cl)c2)c1,16,10,-26,-4,-22,68*,20,43,8,5
COc1ccc(NC(=O)c2ccc(C#N)cc2)cc1NS(=O)(=O)c1ccc(F)cc1,17,0,-4,-3,-1,70*,5,8,5,5
O=C(C[C@H]1C(=O)N(c2ccccc2)C[C@@H]1Cc1ccccc1)Nc1ccccc1,/,-1,/,-7,/,-4,/,/,/,/
CC(C)CNc1ncnc2c1ncn2[C@H]1CN(Cc2cccc3ccccc23)C[C@@H](CO)O1,/,5,/,-7,/,7,/,/,/,/
Cc1nn(-c2ccccn2)c2c1-c1nc(N3CCOCC3)ncc1CC2,16,15,-12,0,-20,70*,27*,49*,6,5
COc1ccc(N(CC(=O)Nc2cccc(C(C)=O)c2)S(=O)(=O)c2ccc(NC(C)=O)cc2)cc1,/,17,/,-7,/,61*,35*,55*,11,12
Fc1ccc(NC(=S)N2CCOCC2)c(F)c1,5,0,-10,2,1,2,/,/,/,/
COc1cc(/C=C2/SC(=S)N(CC(=O)NNC(=O)c3ccc(F)cc3)C2=O)cc(OC)c1OC,/,2,/,-4,/,-11,/,/,/,/
Cn1nc(C(C)(C)C)c([N+](=O)[O-])c1C(=O)Nc1cccc2ccccc12,21,5,-22,-1,-34,56*,22*,34,5,4
CCCNC(=O)COc1coc(CN2CCN(c3cccc(Cl)c3)CC2)cc1=O,6,1,-7,3,-14,-27,/,/,/,/
O=C(Nc1ccc(Cl)c(S(=O)(=O)N2CCOCC2)c1)c1ccc(Cl)nc1,/,24,/,1,/,67*,32*,52*,12*,15
O=C(CSCC(=O)N1CCCc2ccccc21)Nc1nc(-c2ccccc2)cs1,33*,0,-1,/,-24,51*,29*,34,3,3
COc1ccccc1C(=O)NC(CCSC)C(=O)NCc1ccncc1 (configuration not stated),-6,9,-5,0,3,4,/,/,/,/
Clc1cccc(-c2nc(NCCN3CCOCC3)c3ccccc3n2)c1,13,17,-19,-8,-22,64*,32*,55*,16*,16
Cc1nc2ccc3nc(NC(=O)C4COc5ccccc5O4)sc3c2s1 (configuration not stated),36,1,-13,-2,-30,61*,29*,30,2,1
Cc1c(C(=O)Nc2ccc(F)cc2)oc2ccc(S(=O)(=O)N3CCC4(CC3)OCCO4)cc12,8,24,12,-3,3,62*,40*,50*,12*,9
SMILES,OX1R antag-1,TAAR1 agonist,CHO parental Ca,GalR3 antag,OX1R antag-2,TAAR1 antag,TAAR1 nonsel count,TAAR1 antag conf,Ga16 ag counter,TAAR1 ag count
Cc1ccc(NC(=O)N2CCc3ccccc32)cc1C,13,5,-16,-5,-28,-18,/,/,/,/
O=S(=O)(Nc1cccnc1)c1cccc(C(F)(F)F)c1,17,6,-7,-5,8,-1,/,/,/,/
COC(=O)c1cccc(NC(=O)c2ccc(S(=O)(=O)N(C)c3ccccc3OC)cc2)c1,/,13,/,-4,/,70*,32*,41,7,5
COc1c2c(cc3oc(CO[C@@H]4O[C@H](CO)[C@@H](O)[C@H](O)[C@H]4O)cc(=O)c13)O[C@H](C(C)(C)O)C2,6,10,-2,-4,-10,-7,/,/,/,/
COc1ccc(S(=O)(=O)N2CCOCC2)cc1NC(=O)C1COc2ccccc2O1 (configuration not stated),23,11,-6,-4,-9,59*,26*,38,6,4
Cn1c(N)c(S(=O)(=O)N2CCN(c3ccccc3Cl)CC2)c(=O)n(C)c1=O,21,3,-26,-2,-10,-15,/,/,/,/
